Assay results from ChEMBL document CHEMBL4680238, “Novel octapeptide-DTX prodrugs targeting MMP-7 as effective agents for the treatment of colorectal cancer with lower systemic toxicity” (Eur J Med Chem, 2020).
Residues, ends and D or L forms follow the SMILES beside them. *: point of attachment. X2 = CC(=O)O[C@@]12CO[C@@H]1C[C@H](O)[C@@]1(C)C(=O)[C@H](O)C3=C(C)[C@@H](OC(=O)[C@H](OC(=O)OCc4ccc(N*)cc4)[C@@H](NC(=O)OC(C)(C)C(F)(F)F)c4ccccc4)C[C@@](O)([C@@H](OC(=O)c4cccc(F)c4)[C@H]21)C3(C)C

Columns and labels:
SW-620 = assay: Cytotoxicity against human SW-620 cells assessed as reduction in cell viability after 72 hrs by MTT assay; type: functional, cell-based; conditions: SW-620, 72 h
Summary of the method: (§1)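 Cells seeded at 5000/well and precultured 1 day. HCT116 grown in McCoy's 5A + 10% FBS; SW620 and HEK293 in DMEM + 10% FBS; CCD18Co in DMEM + 15% FBS. Compounds from 0.1 M DMSO stocks were tested at 10^-10 to 10^-4 mol/L in sixplicate: HCT116 and HEK293 for 48 h, SW620 and CCD18Co for 72 h, at 37 °C, 5% CO2. MTT (5 mg/mL) added for 4 h, then A570 read; IC50 estimated.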

HCT-116 [1] = assay: Cytotoxicity against human HCT-116 cells assessed as reduction in cell viability after 48 hrs by MTT assay; type: functional, cell-based; conditions: HCT-116, 48 h; summary of the method: as §1
CCD-18Co = assay: Cytotoxicity against human CCD-18Co cells assessed as reduction in cell viability after 72 hrs by MTT assay; type: cell-based; summary of the method: as §1
HEK293 = assay: Cytotoxicity against HEK293 cells assessed as reduction in cell viability after 48 hrs by MTT assay; type: cell-based; conditions: Homo sapiens, HEK293, 48 h; summary of the method: as §1
[2] = Half life of compound in PBS buffer at pH 7.4 at 50 ug/ml up to 72 hrs by RP-HPLC analysis; type: physicochemical; conditions: dose 50 µg/ml
[3] = Half life in Sprague-Dawley rat plasma t 50 ug/ml up to 72 hrs by RP-HPLC analysis; type: ADME, cell-free; conditions: dose 50 µg/ml
HCT-116 [4] = assay: Antitumour activity against human HCT-116 cells xenografted in ip dosed BALB/c nude mouse assessed as tumour growth inhibition administered once for every 7 days for 14 days; type: functional, organism-based; conditions: time 14.0 day
Summary of the method: (§2)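 Male BALB/c nude mice received s.c. HCT116 cells (2 × 10^6 in 0.2 mL PBS). Once tumours reached 100-200 mm3, mice were randomized into groups of six. Dosing was ip, 0.1 mL/10 g, once every 7 days, in DMSO 0.5%/castor oil 5%/ethanol 5%/saline 89.5%; vehicle controls got solvent. Caliper volume V = L×W²×0.52 read every 2-3 days. Tumours excised and weighed on day 14.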

HCT-116 [5] = assay: Antitumour activity against human HCT-116 cells xenografted in BALB/c nude mouse assessed as tumour growth inhibition at 11.1 mg/kg, ip administered once for every 7 days for 14 days relative to control; type: functional; conditions: HCT-116, ip, 336 h, time 14 day, read-out: TGI; summary of the method: as §2
HCT-116 [6] = assay: Antitumour activity against human HCT-116 cells xenografted in BALB/c nude mouse assessed as tumour growth inhibition at 22.2 mg/kg, ip administered once for every 7 days for 14 days relative to control; type: functional; conditions: HCT-116, ip, 336 h, time 14 day, read-out: TGI; summary of the method: as §2
HCT-116 [7] = assay: Antitumour activity against human HCT-116 cells xenografted in BALB/c nude mouse assessed as tumour growth inhibition at 5.55 mg/kg, ip administered once for every 7 days for 14 days relative to control; type: functional; conditions: HCT-116, ip, 336 h, time 14 day, read-out: TGI; summary of the method: as §2
[8] = Toxicity in BALB/c nude mouse xenografted with human HCT-116 cells assessed as reduction in body weight at 22.2 mg/kg, ip administered once for every 7 days for 14 days relative to control; type: organism-based; design: scale not given: the % may be the effect or the level left; conditions: in vivo, 336 h, time 14 day
Summary of the method: (§3)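 HCT116 s.c. xenografts in male BALB/c nude mice, n = 6 per group. Dosing was ip once every 7 days for 2 weeks in DMSO/castor oil/ethanol/saline; vehicle controls got solvent. Body weight recorded every other day or every three days. Weight loss taken at day 14. Mean ± SD.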

[9] = Toxicity in BALB/c nude mouse xenografted with human HCT-116 cells assessed as reduction in body weight at 11.1 mg/kg, ip administered once for every 7 days for 14 days relative to control; type: organism-based; design: scale not given: the % may be the effect or the level left; conditions: in vivo, 336 h, time 14 day; summary of the method: as §3
[10] = Toxicity in BALB/c nude mouse xenografted with human HCT-116 cells assessed as reduction in body weight at 5.5 mg/kg, ip administered once for every 7 days for 14 days relative to control; type: organism-based; design: scale not given: the % may be the effect or the level left; conditions: in vivo, 336 h, time 14 day
Summary of the method: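 HCT116 cells (2 × 10^6 in 0.2 mL PBS) inoculated subcutaneously into male BALB/c nude mice; at mean tumor volume 100-200 mm3, randomized, six mice per group. Dosed intraperitoneally once every 7 days in DMSO (0.5%)/castor oil (5%)/ethanol (5%)/saline (89.5%), 0.1 mL per 10 g; vehicle controls received solvent. Body weight monitored every other day or three days; mice weighed on day 14.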

[11] = Toxicity in BALB/c nude mouse xenografted with human HCT-116 cells assessed as concentrated nucleus in liver at 11.17 mg/kg, ip administered once for every 7 days for 14 days by H and E staining based assay; type: organism-based; conditions: in vivo, 336 h, time 14 day
Summary of the method: (§4)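 At the end of the 14-day ip xenograft study (HCT116, BALB/c nude), heart and liver were collected from vehicle and molar-equivalent dose groups. Tissues fixed in 10% formalin in PBS and stained with H&E. Liver examined at 400×, heart at 100×.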

[12] = Toxicity in BALB/c nude mouse xenografted with human HCT-116 cells assessed as necrosis in liver at 11.17 mg/kg, ip administered once for every 7 days for 14 days by H and E staining based assay; type: organism-based; conditions: in vivo, 336 h, time 14 day; summary of the method: as §4
[13] = Toxicity in BALB/c nude mouse xenografted with human HCT-116 cells assessed as disordered myocardial fiber in heart at 11.17 mg/kg, ip administered once for every 7 days for 14 days by H and E staining based assay; type: organism-based; conditions: in vivo, 336 h, time 14 day; summary of the method: as §4
[14] = Toxicity in BALB/c nude mouse xenografted with human HCT-116 cells assessed as inflammatory cell invasion in heart at 11.17 mg/kg, ip administered once for every 7 days for 14 days by H and E staining based assay; type: organism-based; conditions: in vivo, 336 h, time 14 day; summary of the method: as §4

half-life at 50 ug/ml [2]: > 72 h
half-life at 50 ug/ml [3]: 43.8 h
Compound: CC[C@H](C)[C@H](NC(=O)CNC(=O)[C@H](CCC(N)=O)NC(=O)[C@@H]1CCCN1C(=O)CNC(C)=O)C(=O)N[C@@H](C)C(=O)N[C@@H](CCSC)C(=O)N[C@@H](CCC(N)=O)C(=O)N[C@@H](CC(C)C)C(=O)Nc1ccc(COC(=O)O[C@@H](C(=O)O[C@H]2C[C@@]3(O)[C@@H](OC(=O)c4cccc(F)c4)[C@@H]4[C@]5(OC(C)=O)CO[C@@H]5C[C@H](O)[C@@]4(C)C(=O)[C@H](O)C(=C2C)C3(C)C)[C@@H](NC(=O)OC(C)(C)C(F)(F)F)c2ccccc2)cc1 (Ac-GPQGIAMQL-X2)
IC50 (SW-620): 6.59 µM
IC50 (HCT-116 [1]): 0.0028 µM
IC50 (CCD-18Co): > 200 µM
IC50 (HEK293): 86.8 µM
TGI (HCT-116 [4]): Dose-dependent effect
inhibition in vivo at 11.1 mg/kg (HCT-116 [5]): 35.2%
inhibition in vivo at 22.2 mg/kg (HCT-116 [6]): 46.3%
inhibition in vivo at 5.55 mg/kg (HCT-116 [7]): 30.5%
Activity [8]: 8.7%
Activity [9]: 8.5%
Activity [10]: 4.6%
Activity [11]: Non-Toxic
Activity [12]: Non-Toxic
Activity [13]: Non-Toxic
Activity [14]: Non-Toxic
